Results taken from ChEMBL document CHEMBL2169804, “Novel histone deacetylase 8 ligands without a zinc chelating group: exploring an 'upside-down' binding pose” (Bioorg Med Chem Lett, 2012).
Active and inactive are the calls of the source. The rule behind the calls is not given here.

How the values were obtained:
Histone deacetylase 3 [1] = target: T1, Histone deacetylase 3 (Homo sapiens, UniProt O15379); test: Inhibition of human recombinant HDAC3 using Boc-Lys(Ac)-AMC as substrate preincubated for 5 mins followed by substrate addition measured after 30 mins by microplate reader analysis
[2] = target: T2, Histone deacetylase 8 (Homo sapiens) (UniProt Q9BY41); test: Binding affinity to human recombinant HDAC8 expressed in Escherichia coli assessed as increase in enzyme biotinylation level preincubated for 3 hrs followed by denaturation measured after 60 mins by Western blot-based photoaffinity labelling method
T2 sequence (whole entry): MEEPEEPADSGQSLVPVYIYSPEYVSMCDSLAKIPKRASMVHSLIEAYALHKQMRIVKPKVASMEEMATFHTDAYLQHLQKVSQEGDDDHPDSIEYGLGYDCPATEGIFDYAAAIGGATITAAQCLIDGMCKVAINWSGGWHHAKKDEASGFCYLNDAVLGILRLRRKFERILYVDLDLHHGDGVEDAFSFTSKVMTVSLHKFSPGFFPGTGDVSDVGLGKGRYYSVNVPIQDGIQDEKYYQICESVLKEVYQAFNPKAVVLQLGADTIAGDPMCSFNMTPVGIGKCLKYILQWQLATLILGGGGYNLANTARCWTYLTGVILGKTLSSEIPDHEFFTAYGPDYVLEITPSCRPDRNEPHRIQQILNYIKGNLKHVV
Outline: (§1)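 Probe, or probe plus competitor, preincubated 3 h at room temperature, then irradiated at 254 nm for 3 × 1 min with 1 min rests. For denaturing runs, SDS was added to 2% w/v final and held 30 min at 37 °C.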

[3] = target: T2, Histone deacetylase 8 (Homo sapiens); test: Binding affinity to human recombinant HDAC8 expressed in Escherichia coli assessed as enzyme biotinylation level at […] preincubated for 3 hrs followed by denaturation measured after 60 mins by Western blot-based photoaffinity labelling method in presence of 0.25 and […] SAHA
Histone deacetylase 8 = target: T3, Histone deacetylase 8 (Homo sapiens, UniProt Q9BY41); test: Inhibition of human recombinant HDAC8 using fluor de Lys as substrate preincubated for 5 mins followed by substrate addition measured after 25 mins by microplate reader analysis
T3 sequence (Q9BY41 whole entry): T2 sequence (whole entry)

[4] = target: T2, Histone deacetylase 8 (Homo sapiens); test: (§2) Binding affinity to human recombinant HDAC8 expressed in Escherichia coli assessed as enzyme biotinylation level at 5 uM preincubated for 3 hrs followed by denaturation measured after 60 mins by Western blot-based photoaffinity labelling method in presence of 250 uM PCI34051; outline: as §1
[5] = target: T2, Histone deacetylase 8 (Homo sapiens); test: Binding affinity to human recombinant HDAC8 expressed in Escherichia coli assessed as increase in enzyme biotinylation level at 5 uM preincubated for 3 hrs followed by denaturation measured after 60 mins by Western blot-based photoaffinity labelling method in presence of 5 uM SAHA; outline: as §1
[6] = target: T2, Histone deacetylase 8 (Homo sapiens); test: Binding affinity to human recombinant HDAC8 expressed in Escherichia coli assessed as increase in enzyme biotinylation level at […] preincubated for 3 hrs followed by denaturation measured after 60 mins by Western blot-based photoaffinity labelling method
[7] = target: T2, Histone deacetylase 8 (Homo sapiens); test: Binding affinity to human recombinant HDAC8 expressed in Escherichia coli assessed as increase in enzyme biotinylation level at […] under non denaturating condition after 3 hrs by Western blot-based photoaffinity labelling method
[8] = target: T2, Histone deacetylase 8 (Homo sapiens); test: Binding affinity to human recombinant HDAC8 expressed in Escherichia coli assessed as enzyme biotinylation level at 5 uM preincubated for 3 hrs followed by denaturation measured after 60 mins by Western blot-based photoaffinity labelling method in presence of 250 uM SAHA; outline: as §1
[9] = target: T2, Histone deacetylase 8 (Homo sapiens); test: Binding affinity to human recombinant HDAC8 expressed in Escherichia coli assessed as enzyme biotinylation level at 5 uM preincubated for 3 hrs followed by denaturation measured after 60 mins by Western blot-based photoaffinity labelling method in presence of 250 uM TSA; outline: as §1
[10] = target: T2, Histone deacetylase 8 (Homo sapiens); test: as §2, with “7-[4-(3,5-Dimethyl-benzyloxy)phenylcarbamoyl]heptanoic acid methyl ester” for “PCI34051”; outline: as §1
Histone deacetylase 1 [11] = target: T4, Histone deacetylase 1 (Homo sapiens, UniProt Q13547); test: Inhibition of human recombinant HDAC1 using Boc-Lys(Ac)-AMC as substrate preincubated for 5 mins followed by substrate addition measured after 30 mins by microplate reader analysis
Histone deacetylase 2 [12] = target: T5, Histone deacetylase 2 (Homo sapiens, UniProt Q92769); test: Inhibition of human recombinant HDAC2 using Boc-Lys(Ac)-AMC as substrate preincubated for 5 mins followed by substrate addition measured after 30 mins by microplate reader analysis
Histone deacetylase 1 [13] = target: T4, Histone deacetylase 1; test: Inhibition of nuclear HDAC1 in human SH-SY5Y cells assessed as increase in histone H4 acetylation after 24 hrs by Western blot analysis; format: cell-based
Outline: (§3)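 SH-SY5Y cells were grown to 80% confluence in 1:1 DMEM:OPTI-MEM with 10% FBS. They were treated with vehicle or compound for 24 h at 37 °C, 5% CO2, then lysed in RIPA buffer with protease and phosphatase inhibitors. Lysate containing 20 µg protein was run by SDS-PAGE and blotted with anti-acetyl α-tubulin or anti-acetyl histone H4 (1:1000) overnight at 4 °C, with anti-GAPDH as reference. Detection was by chemiluminescence on a CCD camera.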

Histone deacetylase 2 [14] = target: T5, Histone deacetylase 2; test: Inhibition of nuclear HDAC2 in human SH-SY5Y cells assessed as increase in histone H4 acetylation after 24 hrs by Western blot analysis; format: cell-based; outline: as §3
Histone deacetylase 3 [15] = target: T1, Histone deacetylase 3; test: Inhibition of nuclear HDAC3 in human SH-SY5Y cells assessed as increase in histone H4 acetylation after 24 hrs by Western blot analysis; format: cell-based; outline: as §3
[16] = target: T2, Histone deacetylase 8 (Homo sapiens); test: Inhibition of nuclear HDAC8 in human SH-SY5Y cells assessed as increase in histone H4 acetylation after 24 hrs by Western blot analysis; format: cell-based; outline: as §3
[17] = target: T6, Protein deacetylase HDAC6 (Homo sapiens) (UniProt Q9UBN7); test: Inhibition of cytoplasmic HDAC6 in human SH-SY5Y cells assessed as alpha-tubulin acetylation at 31.25 to 125 uM after 24 hrs by Western blot analysis; format: cell-based; outline: as §3
T6 sequence (whole entry): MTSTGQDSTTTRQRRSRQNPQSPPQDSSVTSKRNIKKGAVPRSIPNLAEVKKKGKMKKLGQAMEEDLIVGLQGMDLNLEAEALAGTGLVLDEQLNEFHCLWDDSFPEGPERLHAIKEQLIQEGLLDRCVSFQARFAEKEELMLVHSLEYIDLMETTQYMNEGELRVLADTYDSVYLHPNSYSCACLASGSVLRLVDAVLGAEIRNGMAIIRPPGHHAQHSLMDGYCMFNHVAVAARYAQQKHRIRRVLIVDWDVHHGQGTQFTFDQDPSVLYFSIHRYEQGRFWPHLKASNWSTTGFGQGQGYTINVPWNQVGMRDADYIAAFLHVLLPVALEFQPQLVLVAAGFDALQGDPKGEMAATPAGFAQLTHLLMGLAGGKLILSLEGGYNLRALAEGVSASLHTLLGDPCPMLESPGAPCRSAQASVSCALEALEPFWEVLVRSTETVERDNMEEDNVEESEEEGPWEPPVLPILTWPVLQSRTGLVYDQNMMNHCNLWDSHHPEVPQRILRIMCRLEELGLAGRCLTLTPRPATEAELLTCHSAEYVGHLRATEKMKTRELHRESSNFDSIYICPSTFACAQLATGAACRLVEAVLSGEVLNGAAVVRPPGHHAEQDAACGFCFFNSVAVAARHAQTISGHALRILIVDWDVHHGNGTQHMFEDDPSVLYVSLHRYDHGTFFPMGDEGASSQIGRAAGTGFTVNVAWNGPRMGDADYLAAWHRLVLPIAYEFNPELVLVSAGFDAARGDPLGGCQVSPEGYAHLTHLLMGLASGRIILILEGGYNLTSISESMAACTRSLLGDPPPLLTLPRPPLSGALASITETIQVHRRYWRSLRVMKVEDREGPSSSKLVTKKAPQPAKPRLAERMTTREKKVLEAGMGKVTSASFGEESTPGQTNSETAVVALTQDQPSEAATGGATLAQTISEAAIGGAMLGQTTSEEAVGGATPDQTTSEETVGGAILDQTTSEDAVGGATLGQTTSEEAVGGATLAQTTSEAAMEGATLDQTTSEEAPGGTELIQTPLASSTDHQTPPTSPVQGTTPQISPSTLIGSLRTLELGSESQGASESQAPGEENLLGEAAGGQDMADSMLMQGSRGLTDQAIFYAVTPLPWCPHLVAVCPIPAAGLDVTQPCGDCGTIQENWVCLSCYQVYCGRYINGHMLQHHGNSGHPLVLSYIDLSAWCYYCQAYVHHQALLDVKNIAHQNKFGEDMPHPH

Histone deacetylase 3 [18] = target: T1, Histone deacetylase 3; test: Inhibition of human recombinant HDAC3 using Boc-Lys(Ac)-AMC as substrate at 66 uM preincubated for 5 mins followed by substrate addition measured after 30 mins by microplate reader analysis
[19] = target: T2, Histone deacetylase 8 (Homo sapiens); test: (§4) Binding affinity to human recombinant HDAC8 expressed in Escherichia coli assessed as enzyme biotinylation level at 1.5 uM under non denaturating condition after 3 hrs by Western blot-based photoaffinity labelling method in presence of 37.5 and 75 uM SAHA; outline: as §1
[20] = target: T2, Histone deacetylase 8 (Homo sapiens); test: Binding affinity to human recombinant HDAC8 expressed in Escherichia coli assessed as enzyme biotinylation level at 1.5 uM under non denaturating condition after 3 hrs by Western blot-based photoaffinity labelling method in presence of 37.5 and 75 uM TSA; outline: as §1
[21] = target: T2, Histone deacetylase 8 (Homo sapiens); test: Binding affinity to human recombinant HDAC8 expressed in Escherichia coli assessed as enzyme biotinylation level at 1.5 uM under non denaturating condition after 3 hrs by Western blot-based photoaffinity labelling method in presence of 37.5 and 75 uM PCI34051; outline: as §1
[22] = target: T2, Histone deacetylase 8 (Homo sapiens); test: as §4, with “7-[4-(3,5-Dimethyl-benzyloxy)phenylcarbamoyl]heptanoic acid methyl ester” for “37.5 and 75 uM SAHA”; outline: as §1
[23] = target: T2, Histone deacetylase 8 (Homo sapiens); test: Inhibition of human recombinant HDAC8 using fluor de Lys as substrate assessed as residual activity at 66 uM preincubated for 5 mins followed by substrate addition measured after 25 mins by microplate reader analysis
[24] = target: T6, Protein deacetylase HDAC6 (Homo sapiens); test: Inhibition of cytoplasmic HDAC6 in human SH-SY5Y cells assessed as alpha-tubulin acetylation at 1 uM after 24 hrs by Western blot analysis; format: cell-based; outline: as §3

T1 sequence (O15379 whole entry): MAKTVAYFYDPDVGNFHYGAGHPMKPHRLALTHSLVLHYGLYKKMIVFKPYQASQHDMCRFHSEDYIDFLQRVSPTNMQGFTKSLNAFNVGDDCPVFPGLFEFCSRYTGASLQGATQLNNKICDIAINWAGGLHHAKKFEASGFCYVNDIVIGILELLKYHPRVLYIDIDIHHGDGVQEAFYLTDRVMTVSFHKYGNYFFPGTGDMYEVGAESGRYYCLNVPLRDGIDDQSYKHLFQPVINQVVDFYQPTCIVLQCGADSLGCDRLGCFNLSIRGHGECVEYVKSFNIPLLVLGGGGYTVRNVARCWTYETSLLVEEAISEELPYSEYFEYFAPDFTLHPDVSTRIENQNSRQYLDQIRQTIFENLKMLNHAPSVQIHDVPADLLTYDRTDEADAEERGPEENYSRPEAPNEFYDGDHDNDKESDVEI
T4 sequence (Q13547 whole entry): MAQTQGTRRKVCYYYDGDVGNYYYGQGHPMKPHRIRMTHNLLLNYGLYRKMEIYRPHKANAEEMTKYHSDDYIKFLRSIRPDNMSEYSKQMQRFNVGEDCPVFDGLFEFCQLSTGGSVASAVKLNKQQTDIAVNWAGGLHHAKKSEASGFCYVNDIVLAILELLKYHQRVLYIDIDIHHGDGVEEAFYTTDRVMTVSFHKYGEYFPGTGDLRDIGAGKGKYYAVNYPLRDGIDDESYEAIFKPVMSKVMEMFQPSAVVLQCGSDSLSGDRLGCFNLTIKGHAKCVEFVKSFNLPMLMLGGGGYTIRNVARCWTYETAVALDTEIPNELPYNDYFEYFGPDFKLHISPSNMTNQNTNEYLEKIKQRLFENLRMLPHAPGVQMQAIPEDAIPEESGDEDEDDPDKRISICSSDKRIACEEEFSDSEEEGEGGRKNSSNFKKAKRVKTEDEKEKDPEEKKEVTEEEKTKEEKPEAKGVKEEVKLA
T5 sequence (Q92769 whole entry): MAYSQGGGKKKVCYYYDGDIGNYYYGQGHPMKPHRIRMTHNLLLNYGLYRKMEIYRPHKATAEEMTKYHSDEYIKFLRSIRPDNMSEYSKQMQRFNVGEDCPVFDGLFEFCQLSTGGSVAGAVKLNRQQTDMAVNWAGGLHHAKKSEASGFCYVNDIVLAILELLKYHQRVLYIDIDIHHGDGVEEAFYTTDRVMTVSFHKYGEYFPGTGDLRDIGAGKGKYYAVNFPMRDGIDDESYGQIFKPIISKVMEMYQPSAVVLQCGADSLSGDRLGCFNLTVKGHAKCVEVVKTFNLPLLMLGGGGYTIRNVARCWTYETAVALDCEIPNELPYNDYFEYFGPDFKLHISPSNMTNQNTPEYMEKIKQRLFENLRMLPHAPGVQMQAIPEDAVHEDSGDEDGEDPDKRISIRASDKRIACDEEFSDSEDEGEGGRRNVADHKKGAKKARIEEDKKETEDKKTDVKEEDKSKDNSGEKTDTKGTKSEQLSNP

In the case of `[N-]=[N+]=NCc1cc(COc2ccc(NC(=O)CCCCCCC(=O)NO)cc2)cc(N=[N+]=[N-])c1`, the Ki (Histone deacetylase 3 [1]) is reported as 740 nM, the Activity [2] is reported as “Dose-dependent effect” and the Activity [3] is reported as “inactive”.

Work on `Cc1cc(C)cc(COc2ccc(NC(=O)CCCCCCC(=O)OC(C)(C)C)cc2)c1` yielded an IC50 (Histone deacetylase 8; read-out: IC50) of 53.2 µM.

With `COC(=O)CCCCCCC(=O)Nc1ccc(OCc2cc(CN=[N+]=[N-])cc(N=[N+]=[N-])c2)cc1` the Activity [4] was “inactive”, the Activity [2] was “Dose-dependent effect” and the Activity [5] was “Active”. The Activity [6] was “Active”, the Activity [7] was “Active” and the Activity [8] was “inactive”. The Activity [9] was “inactive”, the Activity [10] was “inactive” and the IC50 (Histone deacetylase 8; read-out: IC50) was 37.4 µM.

For `COc1cc(COc2ccc(NC(=O)CCCCCCC(=O)OCc3ccc(CN=[N+]=[N-])cc3)cc2)cc(N=[N+]=[N-])c1`, the IC50 (Histone deacetylase 1 [11]) was 86 µM, the IC50 (Histone deacetylase 2 [12]) was 79 µM and the inhibition (Histone deacetylase 1 [13]) was “Dose-dependent effect”. For the same compound, the inhibition (Histone deacetylase 2 [14]) was “Dose-dependent effect”, the inhibition (Histone deacetylase 3 [15]) was “Dose-dependent effect” and the inhibition [16] was “Dose-dependent effect”. The inhibition [17] was “inactive”, the inhibition (Histone deacetylase 3 [18]) was “inactive” and the Activity [10] was “inactive”. For the same compound, the Activity [19] was “inactive”, the Activity [20] was “inactive” and the Activity [21] was “inactive”. For the same compound, the Activity [22] was “inactive” and the IC50 (Histone deacetylase 8; read-out: IC50) was 28 µM.

With `COC(=O)CCCCCCC(=O)Nc1ccc(OCc2ccccc2)cc1` the Activity [23] was over 50% and the IC50 (Histone deacetylase 8) was “Not Active”.

`O=C(NO)c1ccc(Cn2c3ccccc3c3ccccc32)cc1` was tested, and the inhibition [24] was “Active”.

With `CCCCCCCC(=O)Nc1ccc(OCc2cc(C)cc(C)c2)cc1` the IC50 (Histone deacetylase 8) was “Not Active”.

`CC(C)(C)OC(=O)CCCCCCC(=O)Nc1ccc(OCc2cc(CN=[N+]=[N-])cc(N=[N+]=[N-])c2)cc1` gave an IC50 (Histone deacetylase 8; read-out: IC50) of 42.6 µM.

Work on `[N-]=[N+]=NCc1cc(N=[N+]=[N-])cc(C(=O)Nc2ccc(-c3cc(C(=O)NCCCCCCC(=O)NO)no3)cc2)c1` yielded a Ki (Histone deacetylase 3 [1]) of 23 nM.

`COC(=O)CCCCCCC(=O)Nc1cnn(Cc2cc(CN=[N+]=[N-])cc(N=[N+]=[N-])c2)c1` was tested, and the IC50 (Histone deacetylase 8; read-out: IC50) was 36 µM.

`COC(=O)CCCCCCNC(=O)c1cc(-c2ccc(NC(=O)c3cc(CN=[N+]=[N-])cc(N=[N+]=[N-])c3)cc2)on1` gave an IC50 (Histone deacetylase 8; read-out: IC50) of 47.1 µM.

For `[N-]=[N+]=NCc1cc(Cn2cc(NC(=O)CCCCCCC(=O)NO)cn2)cc(N=[N+]=[N-])c1`, the Ki (Histone deacetylase 3 [1]) was 64 nM.

In the case of `COc1cc(COc2ccc(NC(=O)CCCCCCC(=O)OCCN=[N+]=[N-])cc2)cc(N=[N+]=[N-])c1`, the IC50 (Histone deacetylase 1 [11]) is reported as 111 µM, the IC50 (Histone deacetylase 2 [12]) is reported as 72 µM and the inhibition (Histone deacetylase 3 [18]) is reported as “inactive”. For the same compound, the Activity [2] was “Dose-dependent effect” and the IC50 (Histone deacetylase 8; read-out: IC50) was 67.5 µM.

With `COC(=O)CCCCCCC(=O)Nc1ccc(OCc2cc(C)cc(C)c2)cc1` the IC50 (Histone deacetylase 8; read-out: IC50) was 47.8 µM.
